In one assay the target is T1, Adenosine receptor A1 (Rattus norvegicus, UniProt P25099).
T1 sequence (P25099 whole entry): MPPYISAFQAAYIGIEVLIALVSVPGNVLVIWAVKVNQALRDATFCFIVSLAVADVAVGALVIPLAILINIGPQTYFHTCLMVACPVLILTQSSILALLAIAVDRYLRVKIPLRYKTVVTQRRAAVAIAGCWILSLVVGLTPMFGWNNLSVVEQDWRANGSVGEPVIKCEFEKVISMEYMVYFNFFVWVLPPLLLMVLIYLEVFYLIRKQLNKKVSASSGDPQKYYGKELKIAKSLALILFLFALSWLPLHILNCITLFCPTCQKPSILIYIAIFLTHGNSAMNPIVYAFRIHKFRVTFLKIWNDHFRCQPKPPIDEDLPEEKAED
The assay is described as follows: Binding affinity for adenosine A1 receptor from rat brain membranes using [3H]PIA as radioligand.

In the next assay the target is Adenosine receptor A2a (Rattus norvegicus, UniProt P30543). Description: Binding affinity for adenosine A2A receptor from rat brain membranes using [3H]CGS-21680.
Chain of Adenosine receptor A2a (P30543 whole entry): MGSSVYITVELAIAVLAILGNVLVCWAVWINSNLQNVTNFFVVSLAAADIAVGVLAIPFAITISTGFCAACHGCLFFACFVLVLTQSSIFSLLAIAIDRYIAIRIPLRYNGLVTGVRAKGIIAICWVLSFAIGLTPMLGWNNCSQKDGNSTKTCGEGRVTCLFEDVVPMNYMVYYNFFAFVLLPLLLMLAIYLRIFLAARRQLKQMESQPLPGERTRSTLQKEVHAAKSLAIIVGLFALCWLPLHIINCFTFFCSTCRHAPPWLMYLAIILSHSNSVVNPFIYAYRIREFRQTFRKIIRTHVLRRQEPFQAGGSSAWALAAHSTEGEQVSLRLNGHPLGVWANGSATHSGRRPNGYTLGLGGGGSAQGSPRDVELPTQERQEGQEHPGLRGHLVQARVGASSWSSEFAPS
The target in assay [1] is T2, Adenosine receptor A1 (Rattus norvegicus) (UniProt P25099).
T2 sequence (whole entry): T1 sequence (P25099 whole entry)
Description: Inhibition of [3H]PIA binding to Adenosine A1 receptor in rat brain membranes at 100 uM. The assay is classed as cell membranes. To be noted: 250 uM, in the assay text read “250 uM” for “100 uM”. The method, boiled down: (§1)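 Rat brain membranes labelled with 1 nM [3H]-N6-[(R)-phenylisopropyl]adenosine for A1 sites. Nonspecific binding was defined with 10 μM 2-chloroadenosine. The value is percent inhibition of specific binding at the highest concentration tested, which was sometimes limited by solubility.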

Assay [2] has as its target Adenosine receptor A2a (Rattus norvegicus) (UniProt P30543). Description: Inhibition of [3H]-CGS- 21680 binding to Adenosine A2A receptor in rat brain membranes at 100 uM. The assay is classed as cell membranes. In short, it runs like this: (§2)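 Rat striatal membranes incubated with 4 nM [3H]CGS 21680 as the A2a radioligand. Nonspecific binding was defined with 20 μM 2-chloroadenosine. The value is percent inhibition of specific binding at the highest concentration tested, which was sometimes limited by solubility.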

Assay [3] has the same target. Description: Inhibition of [3H]-CGS- 21680 binding to Adenosine A2A receptor in rat brain membranes at 250 uM. The assay is classed as cell membranes. In short, it runs like this:
as §2

The target in assay [4] is T2, Adenosine receptor A1 (Rattus norvegicus). The assay is described as follows: Inhibition of [3H]PIA binding to A1 adenosine receptor in rat brain membranes at 250 uM. The assay is classed as cell membranes. In short, it runs like this: as §1
The target in assay [5] is Adenosine receptor A2a (Rattus norvegicus) (UniProt P30543). The assay is described as follows: Inhibition of [3H]-CGS- 21680 binding to Adenosine A2A receptor in rat brain membranes at 20 uM. The assay is classed as cell membranes. The method, boiled down:
as §2

For assay [6] the target is unchanged. The assay is described as follows: Inhibition of [3H]-CGS- 21680 binding to Adenosine A2A receptor in rat brain membranes at […]. The assay is classed as cell membranes. In short, it runs like this: as §2

Chain of Adenosine receptor A2a (Rattus norvegicus) (P30543 whole entry): as above

With `Cn1c(=O)c2nc(C3CCC3)[nH]c2n(C)c1=O`, the inhibition constant (Ki) was found to be 0.19 µM on Adenosine receptor A1 and 2.8 µM at Adenosine receptor A2a. Consider `C=CCn1c(-c2ccc(C(F)(F)F)cc2)nc2c1c(=O)n(CCC)c(=O)n2CCC`, for which the Ki stood at 2.9 µM on Adenosine receptor A1 and 4.2 µM on Adenosine receptor A2a. `Cn1c(=O)c2[nH]c(-c3ccc(S(=O)(=O)O)cc3)nc2n(C)c1=O` came in with a Ki at Adenosine receptor A2a of 5.8 µM. As to `Cn1c(=O)c2c(nc(/C=C/C(=O)OC(C)(C)C)n2C)n(C)c1=O`, the values for the Ki at Adenosine receptor A1 and at Adenosine receptor A2a were 12 µM and 0.61 µM, respectively. With `Cn1c(=O)c2c(nc(/C=C/C(=O)O)n2C)n(C)c1=O`, in assay [1], the inhibition was 3%. The same compound came in with an inhibition constant Ki at Adenosine receptor A2a of 42 µM. Regarding `Cn1c(=O)c2[nH]c(Cl)nc2n(C)c1=O`, the inhibition worked out at 39% in assay [1] and 34% in assay [2].

As for `Cn1c(=O)c2c(nc(Br)n2C)n(C)c1=O`, the Ki at Adenosine receptor A1 came out at 49 µM; on Adenosine receptor A2a, 12 µM. On the same counts, the results for `CCC/C=C/c1nc2c(=O)n(C)c(=O)n(C)c2[nH]1` are 0.38 µM and 0.44 µM. With `Cn1c(-c2ccc(S(N)(=O)=O)cc2)nc2c1c(=O)[nH]c(=O)n2C`, the inhibition in assay [1] stood at 33%; in assay [3], 42%. `Cn1c(=O)c2[nH]c(Br)nc2n(C)c1=O` [PAMABROM] returned a Ki on Adenosine receptor A1 of 10.2 µM. Besides, in assay [2], the inhibition was determined as 36%. Consider `CCCn1c(=O)c2nc(-c3ccc(S(N)(=O)=O)cc3)[nH]c2n(CCC)c1=O`, for which the affinity at Adenosine receptor A2a corresponds to a Ki of 0.075 µM. Consider `CCCn1c(=O)c2nc(-c3ccc(C(F)(F)F)cc3)[nH]c2n(CCC)c1=O`, for which the inhibitory constant (Ki) stood at 0.0075 µM on Adenosine receptor A1 and 0.042 µM at Adenosine receptor A2a. `Cn1c(=O)c2c(nc(-c3ccccc3)n2C)n(C)c1=O`: at Adenosine receptor A2a, affinity was put at a Ki of 16 µM.

As for `Cn1c(=O)c2nc(C(F)(F)F)[nH]c2n(C)c1=O`, the inhibition in assay [3] and in assay [4] was 0% each time. As for `CCCn1c(=O)c2nc(C(F)(F)F)[nH]c2n(CCC)c1=O`, the inhibition in assay [5] is 4.3%; in assay [1], 4.5%. At Adenosine receptor A1, `CCC/C=C/c1nc2c(c(=O)n(C)c(=O)n2C)n1C` had a Ki of 9.1 µM. This lies in the single-digit micromolar range. Turning to `Cn1c(=O)c2c(nc(-c3ccc(C(F)(F)F)cc3)n2C)n(C)c1=O`, the inhibition constant Ki came to 17 µM at Adenosine receptor A1 and 16 µM at Adenosine receptor A2a. On to `Cn1c(-c2ccccc2)nc2c1c(=O)[nH]c(=O)n2C`, for which affinity on Adenosine receptor A2a was put at a Ki of 12 µM. This counts as double-digit micromolar. For the compound `CC(C)Cn1c(=O)n(C)c(=O)c2[nH]cnc21` [ISOBUTYLMETHYLXANTHINE], the Ki at Adenosine receptor A2a amounted to 5.8 µM. Compared with the last compound, the Ki is about 2.1-fold lower.

With `Cc1nc2c(=O)n(C)c(=O)n(C)c2[nH]1`, at Adenosine receptor A1, the inhibition constant Ki came out at 8.8 µM. Further, in assay [3], the inhibition was found to be 34%. At Adenosine receptor A2a, `CCCn1c(=O)c2nc[nH]c2n(CCC)c1=O` showed a Ki of 2.6 µM. This lies in the single-digit micromolar range.

`Cn1c(-c2ccc(S(=O)(=O)O)cc2)nc2c1c(=O)[nH]c(=O)n2C`: the values for the inhibition in assay [1] and in assay [3] were 1.8% and 0%, respectively. In the case of `Cn1c(=O)c2c(nc(C(F)(F)F)n2C)n(C)c1=O`, in assay [1], the inhibition worked out at 8%. Further, at Adenosine receptor A2a, the inhibitory constant (Ki) was determined as 29 µM. For the compound `C=CCn1c(=O)c2c(nc(-c3ccc(C(F)(F)F)cc3)n2C)n(C)c1=O`, the Ki on Adenosine receptor A1 turned out to be 5.7 µM; at Adenosine receptor A2a, 11 µM. As to `Cn1c(=O)c2[nH]c(-c3ccc(C(F)(F)F)cc3)nc2n(C)c1=O`, the Ki on Adenosine receptor A1 is 0.15 µM; at Adenosine receptor A2a, 0.21 µM. The compound `CCCn1c(=O)c2[nH]c(-c3ccccc3)nc2n(CCC)c1=O` came in with a Ki on Adenosine receptor A2a of 0.14 µM. Regarding `Cc1nc2c(c(=O)n(C)c(=O)n2C)n1C`, the Ki on Adenosine receptor A1 came out at 4.9 µM; on Adenosine receptor A2a it was 7.6 µM. In assay [1], `Cn1c(=O)c2c(nc(-c3ccc(S(=O)(=O)O)cc3)n2C)n(C)c1=O` yielded an inhibition of 3.3%. Besides, the inhibitory constant (Ki) at Adenosine receptor A2a was 20 µM. `C=CCn1c(=O)c2c(nc(-c3ccc(S(=O)(=O)O)cc3)n2C)n(C)c1=O` gave an inhibition in assay [1] of 35%. The inhibition constant (Ki) on Adenosine receptor A2a came to 27 µM. Compound `CCCn1c(=O)c2[nH]c(-c3ccc(S(=O)(=O)O)cc3)nc2n(CCC)c1=O` had a Ki on Adenosine receptor A2a of 0.79 µM. Consider `CCCn1c(=O)c2nc(C)[nH]c2n(CCC)c1=O`, for which the Ki at Adenosine receptor A1 amounted to 0.6 µM; at Adenosine receptor A2a, 2.8 µM. The like results for `C=CCn1c(=O)c2c(nc(-c3ccccc3)n2CC=C)n(C)c1=O` were, in that order, 0.66 µM and 7.7 µM. Regarding `Cn1c(=O)c2c(nc(C3CCC3)n2C)n(C)c1=O`, the figures for the inhibition constant (Ki) at Adenosine receptor A1 and at Adenosine receptor A2a were 30 µM and 19 µM, respectively. Compound `Cn1c(-c2ccc(C(F)(F)F)cc2)nc2c1c(=O)[nH]c(=O)n2C` displayed a Ki at Adenosine receptor A1 of 3.7 µM. Besides, the inhibition in assay [6] worked out at 10%. As to `C=CCn1c(=O)c2c(nc(-c3ccccc3)n2C)n(C)c1=O`, the inhibition constant Ki at Adenosine receptor A1 worked out at 9 µM; at Adenosine receptor A2a, 12 µM. The compound `CC(C)Cn1c(=O)n(C)c(=O)c2[nH]c(Br)nc21` gave an inhibitory constant (Ki) at Adenosine receptor A1 of 65 µM. Also, the inhibition in assay [2] came out at 10%. As for `Cn1c(=O)c2[nH]c(-c3ccccc3)nc2n(C)c1=O` [8-PHENYL THEOPHYLLINE], the inhibition constant (Ki) at Adenosine receptor A2a is 0.97 µM.

A word on the Ki: it is a measure of affinity in units of concentration, obtained from inhibition or displacement. One may read the inhibition as the share of the control response that was lost under treatment. Lower therefore signals a response near the control.
